Measurements collected from several papers.
Protocols differ between the studies behind these lines.
Target: Receptor tyrosine-protein kinase erbB-2 (ERBB2, Homo sapiens, UniProt P04626)

The remaining binding of Cc1ccc(NC(=O)c2ccnc(C(F)(F)F)c2)cc1-c1cc(OCCO)nc(N2CCOCC2)c1 is reported as 72% (binding, competition with immobilised ligand; 1 µM).
CO[C@@H]1[C@H](N(C)C(=O)c2ccccc2)C[C@H]2O[C@]1(C)n1c3ccccc3c3c4c(c5c6ccccc6n2c5c31)C(=O)NC4 has an inhibition of 0% (enzyme activity, inhibitor; 1 µM).
With C1=C/COCc2cc(ccc2OCCN2CCCC2)Nc2nccc(n2)-c2cccc(c2)COC/1 the remaining binding was 100% (binding; 0.1 µM).
N#Cc1ccc(NC(=O)Nc2ccccc2)cc1 has a remaining binding of 100% (cell-free assay, competition with immobilised ligand; 25 µM).
C=CC(=O)N1CCC[C@@H](n2nc(-c3ccc(Oc4ccccc4)cc3)c3c(N)ncnc32)C1 has an inhibition of 100% (enzyme activity, inhibitor; 1 µM).
For CCCCC(=O)Nc1ccc(-c2ccc3ncn(CCC)c(=O)c3c2)cn1, the remaining binding was 97% (binding, competition with immobilised ligand; 0.5 µM).
With C#Cc1cnc(Nc2ccnc(CO)c2)nc1Nc1ccccc1S(C)(=O)=NC#N (stereo not shown) the remaining signal was 86% (cell-free assay; 1 µM).
COc1c(Cl)cccc1Nc1c(-c2ccncc2OC[C@@H]2COCCO2)[nH]c2c1C(=O)NCC2 has an inhibition of > 80% (enzyme activity, inhibitor, radiometric; 1 µM).
For COc1ccc2oc(-c3ccc4nc(N)oc4c3)c/c(=N\c3ccccc3NC(=O)CCN)c2c1, the remaining binding was 104% (binding; 1 µM).
For C[C@H]1CC[C@H](n2c3cnccc3c3cnc(Nc4ccc5c(n4)CCN(C(=O)CO)C5)nc32)CC1, the remaining binding was 100% (binding, competition with immobilised ligand; 1 µM).
